Holding throughout (type): ADME, organism-based
The nature of data set [1]: Cmax in patient with end-stage renal failure undergoing genius system-mediated dialysis at 4 mg/kg, iv after 2 hrs by LC/MS/MS analysis. Set-up: dose 4 mg/kg, route intravenous. To be noted: human, in vivo. In short, it runs like this: (§1)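 End-stage renal failure patients on 6-h Genius dialysis, hemodialysis or hemodiafiltration received a single 2-h iv infusion of 4 mg/kg. Venous plasma sampled before dosing and at 1, 2, 3, 4, 6 and 6.5 h from a site other than the infusion line, stored at −20°C. Quantified by LC-MS-MS against a 30 to 5,000 ng/ml calibration, analysed noncompartmentally.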

A short description of data set [2]: Cmax in patient with end-stage renal failure undergoing hemodiafiltration at 4 mg/kg, iv after 2 hrs by LC/MS/MS analysis. Set-up: dose 4 mg/kg, route intravenous. As to conditions: human, in vivo. In short, it runs like this: as §1
Data set [3] in a line: Cmax in patient with end-stage renal failure undergoing hemodialysis at 4 mg/kg, iv after 2 hrs by LC/MS/MS analysis. Set-up: dose 4 mg/kg, route intravenous. As to conditions: human, in vivo. The method, boiled down: as §1
A short description of data set [4]: Terminal half life in human with normal renal function. As to conditions: in vivo, read-out: beta t1/2 (converted).

Molecules are shown by their SMILES.

Broadly, the Cmax is the highest concentration seen after dosing.

With `C[C@@H](c1ncncc1F)[C@](O)(Cn1cncn1)c1ccc(F)cc1F` [VORICONAZOLE], the Cmax in data set [1] came out at 1800 ng/mL; in data set [2], 1900 ng/mL; in data set [3] it was 1700 ng/mL. The half-life in data set [4] is 7 h.
